Active and inactive are the calls of the source. The rule behind the calls is not given here.
Legend:
PC-3 [1] = assay: Induction of cell cycle arrest in human PC3 cells assessed as accumulation in G0/G1 phase at 2 uM after 24 hrs by […]propidium iodide based flow cytometric analysis (reference value: 43.5 to 62.5 %); format: functional
PC-3M [2] = assay: Antitumor activity against human PC3M-lluc-C6 cells xenografted in athymic Balb/c mouse assessed as decrease in tumor burden by measuring photon intensity at 15 mg/kg, ip measured on day 9 by bioluminescence method (reference value: 6.501 x 10^9 photons/s/cm2); format: functional
PC-3 [3] = assay: Induction of apoptosis in human PC3 cells after 24 hrs by Annexin V-FITC/propidium iodide based flow cytometric analysis; format: functional, cell-based
Outline: (§1)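 PC3 cells exposed to 0.5, 1 or 2 μM for 24 h, then stained with Annexin V-FITC and PI and analyzed by FACSCalibur flow cytometry. Populations assigned as necrotic (Annexin V−/PI+), late apoptotic (double positive), normal (Annexin V−/PI−) and early apoptotic (Annexin V+/PI−). DMSO vehicle control.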

PC-3 [4] = assay: Growth inhibition of human PC3 cells at IC30 in presence of […] by MTT assay; format: functional
[5] = biological target: T1, Eukaryotic translation initiation factor 2-alpha kinase 3 (Homo sapiens) (UniProt Q9NZJ5); assay: Activation of PERK phosphorylation in human PC3 cells after 24 hrs by Western blot analysis; format: cell-based
T1 sequence (whole entry): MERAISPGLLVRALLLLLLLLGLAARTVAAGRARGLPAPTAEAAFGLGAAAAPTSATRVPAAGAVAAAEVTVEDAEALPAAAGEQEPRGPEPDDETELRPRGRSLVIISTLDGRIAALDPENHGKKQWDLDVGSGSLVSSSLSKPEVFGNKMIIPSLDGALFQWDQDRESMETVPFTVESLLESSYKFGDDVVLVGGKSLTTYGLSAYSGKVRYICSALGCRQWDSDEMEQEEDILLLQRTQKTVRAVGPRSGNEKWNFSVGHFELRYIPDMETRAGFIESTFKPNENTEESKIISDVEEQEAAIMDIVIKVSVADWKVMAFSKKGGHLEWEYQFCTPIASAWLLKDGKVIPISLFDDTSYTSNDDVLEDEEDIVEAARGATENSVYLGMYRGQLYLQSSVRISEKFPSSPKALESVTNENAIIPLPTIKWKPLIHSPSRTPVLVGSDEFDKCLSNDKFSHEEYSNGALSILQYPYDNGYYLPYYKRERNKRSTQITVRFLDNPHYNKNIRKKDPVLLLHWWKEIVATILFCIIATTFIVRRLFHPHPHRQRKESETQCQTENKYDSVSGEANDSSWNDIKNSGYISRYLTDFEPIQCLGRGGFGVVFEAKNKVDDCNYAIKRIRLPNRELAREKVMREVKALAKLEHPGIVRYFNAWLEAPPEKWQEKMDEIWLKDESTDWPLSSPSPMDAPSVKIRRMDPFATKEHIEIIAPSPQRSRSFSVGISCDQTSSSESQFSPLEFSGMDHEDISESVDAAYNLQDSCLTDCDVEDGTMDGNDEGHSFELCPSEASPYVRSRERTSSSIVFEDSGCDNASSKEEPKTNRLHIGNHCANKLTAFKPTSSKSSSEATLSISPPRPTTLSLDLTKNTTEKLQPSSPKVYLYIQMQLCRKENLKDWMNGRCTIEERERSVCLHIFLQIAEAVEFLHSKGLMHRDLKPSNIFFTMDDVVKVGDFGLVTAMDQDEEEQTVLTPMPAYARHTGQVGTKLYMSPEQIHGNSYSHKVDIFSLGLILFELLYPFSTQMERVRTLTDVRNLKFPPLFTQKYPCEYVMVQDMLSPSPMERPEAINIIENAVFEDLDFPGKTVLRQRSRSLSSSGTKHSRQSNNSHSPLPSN
Outline: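 PC3 cells in RPMI 1640 with 10% FBS, treated with compound for timed intervals. DMSO vehicle control. Lysis in RIPA buffer, 40 μg protein per lane on SDS-PAGE, transfer to nitrocellulose. Primary antibodies overnight at 4 °C, HRP-secondary 45 min, ECL detection. GAPDH or β-actin used as loading control.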

PC-3 [6] = assay: Induction of morphological changes in human PC3 cells assessed as formation of massive cytoplasmic vacuoles at 1 uM after 12 hrs by confocal microscopic analysis; format: functional, cell-based
PC-3 [7] = assay: Induction of apoptosis in human PC3 cells assessed as viable cells at 0.5 uM after 24 hrs by Annexin V-FITC/propidium iodide based flow cytometric analysis (reference value: 95.4 %); format: functional; settings: PC-3, 24 h, read-out: Activity; outline: as §1
PC-3 [8] = assay: Induction of apoptosis in human PC3 cells assessed as necrotic cells at 1 uM after 24 hrs by Annexin V-FITC/propidium iodide based flow cytometric analysis (reference value: 1.1 %); format: functional; outline: as §1
PC-3 [9] = assay: Induction of cytoplasmic vacuolation in human PC3 cells assessed as formation of small vacuoles at 1 uM after 4 hrs by phase-contrast microscopic analysis; format: functional, cell-based
Outline: (§2)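 PC3 cells in RPMI 1640 with 10% FBS at 37 °C, 5% CO2, treated with 1 μM agent for 0−24 h; DMSO vehicle control. Vacuole appearance, size and number followed over time by phase-contrast microscopy at constant magnification.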

PC-3 [10] = assay: Induction of cell cycle arrest in human PC3 cells assessed as accumulation in S phase at 2 uM after 24 hrs by […]propidium iodide based flow cytometric analysis (reference value: 21 to 31.6 %); format: functional
PC-3M [11] = assay: Induction of immature autophagy i in human PC3M-lluc-C6 cells xenografted in athymic Balb/c mouse assessed as increase in p62 protein levels at 15 mg/kg, ip administered every 2 days for 18 days by Western blot and immunohistochemical staining method; format: functional, organism-based
Outline: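 Male athymic BALB/c-nu mice (6 weeks) carried subcutaneous right-flank PC3M-luc-C6 xenografts (5 × 10^6 cells). At ~0.1 cm3 they were grouped (n = 5) and given 15 mg/kg i.p. suspension every 2 days; placebo and docetaxel 15 mg/kg were controls. Tumors were analyzed by Western blot and by immunohistochemistry (anti-LC3 1:800, anti-p62 1:500, overnight 4 °C, HRP/DAB, hematoxylin counterstain).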

PC-3 [12] = assay: Induction of cytoplasmic vacuolation in human PC3 cells at 1 uM after 24 hrs by phase-contrast microscopic analysis; format: functional, cell-based; outline: as §2
PC-3 [13] = assay: Cytotoxicity against human PC3 cells assessed as cell growth inhibition after 24 hrs by MTT assay; format: functional, cell-based; settings: PC-3, 24 h
Outline: (§3)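 Cells seeded 24 h in RPMI 1640 + 10% FBS. RWPE-1 was kept in K-SFM with bovine pituitary extract and EGF. Cells then exposed to compounds for 24 h at 37 °C, 5% CO2, with DMSO vehicle and docetaxel as positive control. MTT added for 4 h, absorbance read at 570 nm. Triplicate runs, IC50 reported as mean of three experiments.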

HeLa = assay: Cytotoxicity against human HeLa cells assessed as cell growth inhibition after 24 hrs by MTT assay; format: functional, cell-based; outline: as §3
PC-3 [14] = assay: Induction of apoptosis in human PC3 cells assessed as early apoptotic cells at 1 uM after 24 hrs by Annexin V-FITC/propidium iodide based flow cytometric analysis (reference value: 2.3 %); format: functional; outline: as §1

Cc1cc(C)cc(COc2cc3c(cc2OCc2cc(C)cc(C)c2)[C@@H]2C[C@H](O)C[C@@H](C)N2CC3)c1 (racemic)
Activity (PC-3 [1]): 80.2 - 81.4%
Activity (PC-3M [2]): 2.45 ×10⁹ /s/cm2
Activity (PC-3 [3]): Dose-dependent effect
growth inhibition (GI) (PC-3 [4]): 54%
Activity [5]: Active
Activity (PC-3 [6]): Active
viability at 0.5 µM (PC-3 [7]): 95.3%
Activity (PC-3 [8]): 1.6%
Activity (PC-3 [9]): Active
Activity (PC-3 [10]): 6.38 - 9.05%
Activity (PC-3M [11]): Active
Activity (PC-3 [12]): Active
IC50 (PC-3 [13]): 0.66 µM
IC50 (HeLa): 1.65 µM
Activity (PC-3 [14]): 5.9%

— ChEMBL document CHEMBL4425094, “Novel Benzo[a]quinolizidine Analogs Induce Cancer Cell Death through Paraptosis and Apoptosis” (J Med Chem, 2016)
